High-throughput results as filed in PubChem.
Shown are actives, neighbours in structure and some others; about 1.7% of the full set was active somewhere.
DSG3 Ab inh = human desmoglein-3 autoantibody binding inhibition; P32926; DSG3-coupled beads, scFv-anti-DSG3-GFP binding, flow cytometry; stronger effect = lower value; binding (percent of control), % at 10 µM; 310,000 compounds, 0.48% hits; AID 588358;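 active = binding more than 3 SD below its plate's average and above zero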;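 note: hits lower antibody fragment binding to DSG3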
STEP block = STEP (human) phosphatase inhibition | 360,000 compounds, 0.25% hits | inhibition, % at 20 µM | P54829 | recombinant STEP, OMFP fluorogenic substrate, fluorescence;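 active = inhibition at 20 µM, scaled per plate between control wells, above about 37%, limit read from the data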;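 note: 0% = DMSO with enzyme and substrate and 100% = substrate only without enzyme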
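Material: STEP (striatal-enriched tyrosine phosphatase) enzyme, cell-free | Medium: 50 mM Bis-Tris pH 6.0 with 2.5 mM DTT and 0.005% Tween 20 | Read-out: Percent inhibition scaled to no-enzyme and uninhibited-enzyme controls, plate-pattern corrected | Signal: Fluorescence read at 480 nm ex / 540 nm em | Times: 20 min reaction, room temperature, in the dark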
SUMO1-SIM PPI = SUMO1-SIM interaction modulation. inhibition, % at 20 µM. 360,000 compounds, 0.33% hits. SUMO1 binding to a labelled peptide, TR-FRET, 1 h. P63165; in the data active = inhibition above about 37%
Target sequence (P63165 whole entry, looked up): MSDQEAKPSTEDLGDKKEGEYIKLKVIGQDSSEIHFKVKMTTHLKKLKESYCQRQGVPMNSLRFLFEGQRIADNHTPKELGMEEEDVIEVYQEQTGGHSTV
LMPTP block = blocks human LMPTP phosphatase; 360,000 compounds, 0.22% hits; inhibition, % at 20 µM; recombinant LMPTP-A, OMFP fluorogenic substrate, fluorescence intensity; P24666;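 active = compounds that cut the enzyme signal by at least half of the control window in the single-dose screen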;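 note: plate controls were DMSO wells with enzyme plus substrate for no effect and substrate without enzyme for full effect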
Target sequence (P24666 whole entry, looked up): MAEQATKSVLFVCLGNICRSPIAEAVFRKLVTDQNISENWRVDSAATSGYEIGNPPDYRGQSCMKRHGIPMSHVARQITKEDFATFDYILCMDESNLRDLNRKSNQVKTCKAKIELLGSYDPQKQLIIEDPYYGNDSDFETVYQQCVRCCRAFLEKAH
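Test system – LMPTP-A phosphatase enzyme · Quantity – 0.625 nM LMPTP-A final · Reagent – OMFP substrate, 400 µM final · Dosing – one test concentration per compound, 20 µM, with 3% DMSO overall · Timing – 50 min enzyme reaction at room temperature, protected from light · Detection – fluorescence intensity · Controls – substrate-only low control, DMSO enzyme-plus-substrate high control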
Scp1 inh = blocks human Scp-1 phosphatase activity. inhibition, % at 20 µM. Q9GZU7. 340,000 compounds, 0.88% hits. Recombinant Scp1, phosphopeptide, malachite green phosphate absorbance;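 active = inhibition above about 50% at 20 µM, limit read from the data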;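 note: plate controls were DMSO wells with enzyme for no effect and wells lacking enzyme for full effect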
Target sequence (Q9GZU7 76-261 limits assumed): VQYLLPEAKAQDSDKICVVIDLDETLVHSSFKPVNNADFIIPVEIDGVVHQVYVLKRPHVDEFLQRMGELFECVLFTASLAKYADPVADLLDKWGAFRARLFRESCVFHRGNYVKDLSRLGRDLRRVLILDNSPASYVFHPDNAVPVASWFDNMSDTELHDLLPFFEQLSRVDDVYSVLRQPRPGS
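Test system: SCP-1 phosphatase catalytic domain, residues 76-261; measured by: colorimetric phosphate reagent with accelerator and stabiliser, absorbance at 630 nm; timing: enzyme reaction 45 min at room temperature, colour 5 min, stabilisation 30 min; also added: Phosphorylated 17-residue peptide substrate; compound dosing: one concentration, 20 µM, with 1.0% DMSO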
Numbers without * were called inactive; . = not tested or not shown; ! = a repeat was not active.

SMILES	DSG3 Ab inh	STEP block	SUMO1-SIM PPI	LMPTP block	Scp1 inh
COc1cc(C2=NOC(C(=O)Nc3ccc(C(C)=O)cc3)C2)cc(OC)c1OC (stereo not given)	79*	-1	-1	1	4
O=C(COc1ccccc1)Nc1nc(-c2cccs2)cs1	103	0	-11	0	-9
COc1ccc(S(=O)(=O)Nc2ccc(Cc3ccncc3)cc2)cc1OC	40*	0	-1	0	4
N=C(N)c1ccc(/C=C/c2ccc(C(=N)N)cc2O)cc1	115	0	78*	65*	-5
Cc1c(CCO)c(=O)[nH]n1S(=O)(=O)c1ccc(F)cc1	114	-1	2	-2	-2
Cc1ccc2ccccc2[n+]1CCCS(=O)(=O)[O-]	98	0	-10	0	18
O=C(CSc1nc(-c2ccc(F)cc2)cs1)Nc1ccccn1	44*	-1	2	-1	1
COc1ccccc1C(=O)N/N=C(\C)c1ccc(NC(=O)Cc2ccccc2)cc1	101	1	44*	-2	1
Cc1cccc(NC(=O)CC2C(=O)NC3CCCCC3N2C(=O)c2ccccc2Cl)c1 (stereo not given)	89*	-4	-2	-1	-4
Cc1ccc(NC(=O)NCc2ccc3[nH]c(C)cc3c2)cc1	87*	0	-3	4	-3
CCOc1ccc2nc3cc(N=Nc4ccc(N)nc4N)ccc3c(N)c2c1	117	66*	116*	72*	0
CCCCn1c(=O)[nH]c2nc3cc(NC(C)=O)ccc3nc2c1=O	101	0	-23	0	-3
CC(C)c1ccc(NC(=O)C(c2ccccc2)N2CCOCC2)cc1 (stereo not given)	96	-1	8	50*	-6
C/C(Nc1ccc(Cl)c(Cl)c1)=C1/CCOC1=O	107	-1	2	-1	.
COc1cc(OC)cc(C(=O)NC(C)CCc2ccccc2)c1 (stereo not given)	99	0	5	-1	-5
CCOc1nc2cnccc2n(CC(=O)Nc2cccc(C)c2C)c1=O	78	0	3	-2	-5
COc1ccc(NC(=O)c2c[nH]c(=O)n(-c3ccc(C)c(C)c3)c2=O)cc1OC	103	-1	10	1	-9
O=C1CCNCCN1[C@H](CO)c1ccccc1	104	-3	-4	-2	-8
NS(=O)(=O)c1ccc(N=Nc2c[nH]c(=O)c(O)c2)cc1	93	10	27	30	70*
COc1ccc(NC(=O)c2cccc(Oc3ccc([N+](=O)[O-])cc3Cl)c2)cc1	102	0	-7	5	-20
CCOC(=O)c1cnc2nc(Cc3ccccc3)[nH]n2c1=O	.	-7	2	-1	-10
Cc1ccc(N=Cc2nc(-c3ccc(C)cc3)oc2O)cc1	98	-2	-3	-1	2
N=c1oc2ccc3ccccc3c2cc1C(N)=S	80*	0	-6	1	2
O=C(NCc1cccnc1)C1CCN(C(=O)c2ccc(Cl)cc2Cl)CC1	99	2	3	0	-5
COc1cccc(N2CCN(C(=O)c3ccc(CSc4nc5ccncc5[nH]4)cc3)CC2)c1	110	-1	-6	52*	-12
SMILES	DSG3 Ab inh	STEP block	SUMO1-SIM PPI	LMPTP block	Scp1 inh
O=C(NC1CC1)c1cc(-c2ccco2)nc2ccccc12	72*	20	40*	51*	80*
CC1CC2=C(NC(=S)NC2c2ccccc2F)/C(=C/c2ccccc2F)C1 (stereo not given)	17*	1	4	0	3
Cn1nnc2sc3c(c2c1=O)CCCC3	79*	5	-19	-2	11
Cc1ccc(N=Nc2c(C)[nH]n(C(N)=S)c2=O)cc1	108	2	-26	3	-3
COc1ccc(S(=O)(=O)N2CCN(C(=O)C3COc4ccccc4O3)CC2)cc1 (stereo not given)	102	35	19	56*	64*
O=C1C(=Cc2ccco2)CCCC1=Cc1ccco1	.	7	11	11	66*
CCOC(=O)[C@]12CCCC=C1N(Cc1ccc(Cl)cc1Cl)C(=O)[C@H](CC(=O)NCc1cccc3ccccc13)C2	.	.	0	4	.
COc1ccc(NS(=O)(=O)c2cccc(C(=O)O)c2)cc1S(=O)(=O)N1CCOCC1	106	0	1	-1	3
CCN1CCN(c2ccc(Nc3ccnc4ccccc34)cc2)CC1	96	-3	-28	67*	-2
Nc1nnc(CC(=O)N/N=C/c2ccc(-c3ccc(F)cc3)o2)s1	103	3	-22	2	1
CC(C)CN1CCN(Cc2nc(C(C)C)cs2)CC1CCO (stereo not given)	-8.8*	1	-1	-1	2
CCn1nc(NC(=O)COC)c2cc3cc(C)ccc3nc21	92	-4	-20	0	33
O=C(O)CN1C(=O)/C(=C\c2cc(Br)ccc2OCc2ccc(Cl)cc2)SC1=S	89	16	61*	14	-7
CCc1nc2c(OCC(=O)C(C)(C)C)cccn2c1N(C)C(=O)CC(C)C	.	0	1	0	.
Cn1c(=NC(=O)C2CCN(S(=O)(=O)c3cccs3)CC2)sc2ccccc21	.	0	43*!	1	-1
CC(NC(=O)c1noc2c1CCCC2)c1ccccc1 (stereo not given)	101	-5	-1	-1	-4
O=c1c2cc(-c3ccccc3)sc2ncn1-n1cccc1	82*	0	-5	1	-3
Cc1cccc(C(=O)Nc2ccc(S(=O)(=O)Nc3nc(C)cc(C)n3)cc2)c1	14*	-2	0	-1	-10
Cc1cccc(OC(=O)NCCOC(=O)N(O)c2ccc(Cl)cc2)c1	-26*	-2	0	-1	1
Cc1nc2ccc(NC(=O)CS(=O)(=O)c3ccccc3)cc2s1	106	-2	2	-1	-1
CC1(C)CC(N2CCCC2)=CC(=[N+]2CCCCC2)C1	100	-2	2	-1	1
COc1ccc(COCC(O)CN(Cc2ccccc2)C(C)C)cc1OC (stereo not given)	108	0	1	3	-7
COc1cccc(NC(=O)CSc2nc3ccccc3nc2N2CCOCC2)c1	109	2	-5	0	-5
O=C(CSc1nc2ccccc2c(=O)[nH]1)c1ccc(O)c(O)c1	102	2	22	18	55*
NS(=O)(=O)c1ccc(NC(=O)c2cc(-c3cccs3)nc3ccccc23)cc1	36*	-2	-5	1	-9
